Source: ChEMBL document CHEMBL1155265, “Design, synthesis and in vitro antibacterial/antifungal evaluation of novel 1-ethyl-6-fluoro-1,4-dihydro-4-oxo-7(1-piperazinyl)quinoline-3-carboxylic acid derivatives” (2009)

How the values were obtained:
Assay type in all cases: functional
Fusarium graminearum = assay: Antifungal activity against Gibberella zeae at 200 mg/L by plate growth rate method; details: read-out: GI
Procedure, shortened: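 Plate growth rate method: compound dissolved in DMSO, mixed into sterile PDA at 45 °C to 200 mg/L, plates poured. A 5 mm mycelium agar disc placed centrally; incubated at 28 °C in the dark until the untreated control covered the plate. Colony diameters measured; growth inhibition computed by Abbott's formula. Each compound tested three times.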

Bacillus subtilis = assay: Antibacterial activity against Bacillus subtilis at 50 mg/L after 24 hrs by agar well diffusion method; details: read-out: DIZ
Procedure, shortened: (§1)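 Bacteria plated as 0.8 mL of 24-h-old inoculum mixed into 60 mL sterile molten agar cooled to 45 °C, poured into three dishes. Wells bored with centres at least 24 mm apart. Test sample at 50 mg/L in DMSO added to wells. DMSO served as negative control and agricultural streptomycin sulfate as positive control. Read-out was inhibition zone diameter (mm).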

Rhizoctonia solani = assay: Antifungal activity against Rhizoctonia solani at 200 mg/L by plate growth rate method; details: read-out: GI
Procedure, shortened: (§2)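 Compound dissolved in DMSO and mixed into molten PDA at 45 °C at 200 mg/L, then plates allowed to set. A 5 mm mycelial agar disc was placed at the centre. Plates were incubated at 28 °C in the dark until the untreated control covered the plate. Colony diameters were measured and growth inhibition calculated by Abbott's formula. Each compound was tested three times.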

Ralstonia solanacearum = assay: Antibacterial activity against Ralstonia solanacearum at 50 mg/L after 24 hrs by agar well diffusion method; details: read-out: DIZ
Xanthomonas oryzae = assay: Antibacterial activity against Xanthomonas oryzae at 50 mg/L after 24 hrs by agar well diffusion method; details: read-out: DIZ
Cytospora mali = assay: Antifungal activity against Valsa mali at 200 mg/L by plate growth rate method; details: read-out: GI; procedure, shortened: as §2
Xanthomonas axonopodis = assay: Antibacterial activity against Xanthomonas axonopodis at 50 mg/L after 24 hrs by agar well diffusion method; details: read-out: DIZ; procedure, shortened: as §1
Erwinia = assay: Antibacterial activity against Erwinia aroideae at 50 mg/L after 24 hrs by agar well diffusion method; details: read-out: DIZ; procedure, shortened: as §1

Question: What does the source list for CCn1cc(C(=O)O)c(=O)c2cc(F)c(N3CCN(C(=O)/C=C/c4ccco4)CC3)cc21?
Answer: inhibition of growth at 200 µg/mL (Fusarium graminearum): 8%; zone of inhibition at 50 µg/mL (Bacillus subtilis): 19.4 mm; inhibition of growth at 200 µg/mL (Rhizoctonia solani): 20%; zone of inhibition at 50 µg/mL (Ralstonia solanacearum): 5.72 mm; zone of inhibition at 50 µg/mL (Xanthomonas oryzae): 15.3 mm; inhibition of growth at 200 µg/mL (Cytospora mali): 7%; zone of inhibition at 50 µg/mL (Xanthomonas axonopodis): 12.9 mm; zone of inhibition at 50 µg/mL (Erwinia): 14.9 mm

Question: For CCn1cc(C(=O)O)c(=O)c2cc(F)c(N3CCN(C(=O)c4ccco4)CC3)cc21, which inhibition of growth at 200 µg/mL (Fusarium graminearum) is on record?
Answer: 7%

Question: And the zone of inhibition at 50 µg/mL (Bacillus subtilis)?
Answer: 22.5 mm

Question: And the inhibition of growth at 200 µg/mL (Rhizoctonia solani)?
Answer: 14%

Question: What about the zone of inhibition at 50 µg/mL (Ralstonia solanacearum) of the same compound?
Answer: 9.81 mm

Question: What about the zone of inhibition at 50 µg/mL (Xanthomonas oryzae) of the same compound?
Answer: 22.9 mm

Question: And the inhibition of growth at 200 µg/mL (Cytospora mali)?
Answer: 8%

Question: What about the zone of inhibition at 50 µg/mL (Xanthomonas axonopodis) of the same compound?
Answer: 15.5 mm

Question: And the zone of inhibition at 50 µg/mL (Erwinia)?
Answer: 13.8 mm

Question: CCn1cc(C(=O)O)c(=O)c2cc(F)c(N3CCN(C(=O)COc4ccc(OC)cc4)CC3)cc21 was tested. Which inhibition of growth at 200 µg/mL (Fusarium graminearum) did it give?
Answer: 17%

Question: And the zone of inhibition at 50 µg/mL (Bacillus subtilis)?
Answer: 17.6 mm

Question: What about the inhibition of growth at 200 µg/mL (Rhizoctonia solani) of the same compound?
Answer: 60%

Question: What about the zone of inhibition at 50 µg/mL (Ralstonia solanacearum) of the same compound?
Answer: 6.31 mm

Question: And the zone of inhibition at 50 µg/mL (Xanthomonas oryzae)?
Answer: 14.5 mm

Question: What about the inhibition of growth at 200 µg/mL (Cytospora mali) of the same compound?
Answer: 10%

Question: And the zone of inhibition at 50 µg/mL (Xanthomonas axonopodis)?
Answer: 12.5 mm

Question: What about the zone of inhibition at 50 µg/mL (Erwinia) of the same compound?
Answer: 15.2 mm

Question: How did the zone of inhibition at 50 µg/mL (Bacillus subtilis) turn out when CN[C@@H]1[C@H](O[C@H]2[C@H](O[C@H]3[C@H](O)[C@@H](O)[C@H](N=C(N)N)[C@@H](O)[C@@H]3N=C(N)N)O[C@@H](C)[C@]2(O)C=O)O[C@@H](CO)[C@H](O)[C@H]1O [STREPTOMYCIN] was run?
Answer: 25 mm

Question: What about the zone of inhibition at 50 µg/mL (Ralstonia solanacearum) of the same compound?
Answer: 17.3 mm

Question: What about the zone of inhibition at 50 µg/mL (Xanthomonas oryzae) of the same compound?
Answer: 0.81 mm

Question: What about the zone of inhibition at 50 µg/mL (Xanthomonas axonopodis) of the same compound?
Answer: 0.2 mm

Question: What about the zone of inhibition at 50 µg/mL (Erwinia) of the same compound?
Answer: 0.5 mm

Question: Which results are given for CCn1cc(C(=O)O)c(=O)c2cc(F)c(N3CCN(C(=O)/C=C/c4ccccc4)CC3)cc21?
Answer: inhibition of growth at 200 µg/mL (Fusarium graminearum): 5%; zone of inhibition at 50 µg/mL (Bacillus subtilis): 15.2 mm; inhibition of growth at 200 µg/mL (Rhizoctonia solani): 29%; zone of inhibition at 50 µg/mL (Ralstonia solanacearum): 4.64 mm; zone of inhibition at 50 µg/mL (Xanthomonas oryzae): 11.7 mm; inhibition of growth at 200 µg/mL (Cytospora mali): 9%; zone of inhibition at 50 µg/mL (Xanthomonas axonopodis): 12.1 mm; zone of inhibition at 50 µg/mL (Erwinia): 10.8 mm

Question: How did the inhibition of growth at 200 µg/mL (Fusarium graminearum) turn out when CCn1cc(C(=O)O)c(=O)c2cc(F)c(N3CCN(C(=O)COc4ccccc4C)CC3)cc21 was run?
Answer: 20%

Question: What about the zone of inhibition at 50 µg/mL (Bacillus subtilis) of the same compound?
Answer: 15.3 mm

Question: What about the inhibition of growth at 200 µg/mL (Rhizoctonia solani) of the same compound?
Answer: 34%

Question: And the zone of inhibition at 50 µg/mL (Ralstonia solanacearum)?
Answer: 6.22 mm

Question: And the zone of inhibition at 50 µg/mL (Xanthomonas oryzae)?
Answer: 14.2 mm

Question: What about the inhibition of growth at 200 µg/mL (Cytospora mali) of the same compound?
Answer: 19%

Question: What about the zone of inhibition at 50 µg/mL (Xanthomonas axonopodis) of the same compound?
Answer: 10.7 mm

Question: And the zone of inhibition at 50 µg/mL (Erwinia)?
Answer: 13.4 mm

Question: What does the source list for CCn1cc(C(=O)O)c(=O)c2cc(F)c(N3CCN(C(=O)c4ccccc4)CC3)cc21?
Answer: inhibition of growth at 200 µg/mL (Fusarium graminearum): 23%; zone of inhibition at 50 µg/mL (Bacillus subtilis): 20.7 mm; inhibition of growth at 200 µg/mL (Rhizoctonia solani): 25%; zone of inhibition at 50 µg/mL (Ralstonia solanacearum): 5.92 mm; zone of inhibition at 50 µg/mL (Xanthomonas oryzae): 22.7 mm; inhibition of growth at 200 µg/mL (Cytospora mali): 42%; zone of inhibition at 50 µg/mL (Xanthomonas axonopodis): 15.8 mm; zone of inhibition at 50 µg/mL (Erwinia): 17.9 mm

Question: Which inhibition of growth at 200 µg/mL (Fusarium graminearum) does the source give for CCn1cc(C(=O)O)c(=O)c2cc(F)c(N3CCN(C(=O)/C=C/c4ccc(C)o4)CC3)cc21 here?
Answer: 25%

Question: And the zone of inhibition at 50 µg/mL (Bacillus subtilis)?
Answer: 17 mm

Question: What about the inhibition of growth at 200 µg/mL (Rhizoctonia solani) of the same compound?
Answer: 83%

Question: And the zone of inhibition at 50 µg/mL (Ralstonia solanacearum)?
Answer: 6.97 mm

Question: What about the zone of inhibition at 50 µg/mL (Xanthomonas oryzae) of the same compound?
Answer: 18.1 mm

Question: And the inhibition of growth at 200 µg/mL (Cytospora mali)?
Answer: 25%

Question: And the zone of inhibition at 50 µg/mL (Xanthomonas axonopodis)?
Answer: 10.2 mm

Question: What about the zone of inhibition at 50 µg/mL (Erwinia) of the same compound?
Answer: 11.2 mm

Question: For CCn1cc(C(=O)O)c(=O)c2cc(F)c(N3CCN(C(=O)c4ccc(Cl)cc4)CC3)cc21, which inhibition of growth at 200 µg/mL (Fusarium graminearum) is on record?
Answer: 27%

Question: What about the zone of inhibition at 50 µg/mL (Bacillus subtilis) of the same compound?
Answer: 18.5 mm

Question: And the inhibition of growth at 200 µg/mL (Rhizoctonia solani)?
Answer: 21%

Question: What about the zone of inhibition at 50 µg/mL (Ralstonia solanacearum) of the same compound?
Answer: 1.47 mm

Question: What about the zone of inhibition at 50 µg/mL (Xanthomonas oryzae) of the same compound?
Answer: 17.7 mm

Question: What about the inhibition of growth at 200 µg/mL (Cytospora mali) of the same compound?
Answer: 16%

Question: And the zone of inhibition at 50 µg/mL (Xanthomonas axonopodis)?
Answer: 12.9 mm

Question: And the zone of inhibition at 50 µg/mL (Erwinia)?
Answer: 16.6 mm

Question: For CCn1cc(C(=O)O)c(=O)c2cc(F)c(N3CCN(C(=O)COc4ccc(Cl)cc4Cl)CC3)cc21, which inhibition of growth at 200 µg/mL (Fusarium graminearum) is on record?
Answer: 5%

Question: What about the zone of inhibition at 50 µg/mL (Bacillus subtilis) of the same compound?
Answer: 9.91 mm

Question: What about the inhibition of growth at 200 µg/mL (Rhizoctonia solani) of the same compound?
Answer: 72%

Question: And the zone of inhibition at 50 µg/mL (Ralstonia solanacearum)?
Answer: 0.5 mm

Question: And the zone of inhibition at 50 µg/mL (Xanthomonas oryzae)?
Answer: 10 mm

Question: And the inhibition of growth at 200 µg/mL (Cytospora mali)?
Answer: 17%

Question: And the zone of inhibition at 50 µg/mL (Xanthomonas axonopodis)?
Answer: 8.16 mm

Question: What about the zone of inhibition at 50 µg/mL (Erwinia) of the same compound?
Answer: 8.52 mm

Question: What does the source list for CCn1cc(C(=O)O)c(=O)c2cc(F)c(N3CCN(C(=O)COc4ccc(F)cc4)CC3)cc21?
Answer: inhibition of growth at 200 µg/mL (Fusarium graminearum): 15%; zone of inhibition at 50 µg/mL (Bacillus subtilis): 13.9 mm; inhibition of growth at 200 µg/mL (Rhizoctonia solani): 52%; zone of inhibition at 50 µg/mL (Ralstonia solanacearum): 3.31 mm; zone of inhibition at 50 µg/mL (Xanthomonas oryzae): 11 mm; inhibition of growth at 200 µg/mL (Cytospora mali): 12%; zone of inhibition at 50 µg/mL (Xanthomonas axonopodis): 11.1 mm; zone of inhibition at 50 µg/mL (Erwinia): 13.3 mm

Question: What does the source list for COC(=O)Nc1nc2ccccc2[nH]1 [CARBENDAZIM]?
Answer: inhibition of growth at 200 µg/mL (Fusarium graminearum): 100%; inhibition of growth at 200 µg/mL (Rhizoctonia solani): 100%; inhibition of growth at 200 µg/mL (Cytospora mali): 95%
